ChEMBL document CHEMBL4732114, “Design and structural optimization of novel 2H-benzo[h]chromene derivatives that target AcrB and reverse bacterial multidrug resistance” (Eur J Med Chem, 2021)
≈ marks a conversion by molar mass, not a printed value.

Tests used:
[1] = system: Escherichia coli; experiment: Antibacterial activity against multidrug-resistant Escherichia coli BW25113 harboring AcrB deletion mutant by two-fold broth dilution method; format: functional
Summary of the method: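 Two-fold broth dilution MIC against an isogenic BW25113 strain with AcrB deleted, run alongside the AcrB-expressing parent. The test was done to define sub-inhibitory levels for later checkerboard work.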

[2] = target: T1, Multidrug efflux pump subunit AcrB (Escherichia coli (strain K12)) (UniProt P31224); experiment: Inhibition of AcrB in multidrug-resistant Escherichia coli BW25113 assessed as potentiation of tetraphenylphosphonium-induced antibacterial activity by measuring tetraphenylphosphonium MIC at 16 ug/ml by checkerboard titration method (reference value: 1024 ug/ml); conditions: dose 16.0 µg/ml
T1 sequence (whole entry): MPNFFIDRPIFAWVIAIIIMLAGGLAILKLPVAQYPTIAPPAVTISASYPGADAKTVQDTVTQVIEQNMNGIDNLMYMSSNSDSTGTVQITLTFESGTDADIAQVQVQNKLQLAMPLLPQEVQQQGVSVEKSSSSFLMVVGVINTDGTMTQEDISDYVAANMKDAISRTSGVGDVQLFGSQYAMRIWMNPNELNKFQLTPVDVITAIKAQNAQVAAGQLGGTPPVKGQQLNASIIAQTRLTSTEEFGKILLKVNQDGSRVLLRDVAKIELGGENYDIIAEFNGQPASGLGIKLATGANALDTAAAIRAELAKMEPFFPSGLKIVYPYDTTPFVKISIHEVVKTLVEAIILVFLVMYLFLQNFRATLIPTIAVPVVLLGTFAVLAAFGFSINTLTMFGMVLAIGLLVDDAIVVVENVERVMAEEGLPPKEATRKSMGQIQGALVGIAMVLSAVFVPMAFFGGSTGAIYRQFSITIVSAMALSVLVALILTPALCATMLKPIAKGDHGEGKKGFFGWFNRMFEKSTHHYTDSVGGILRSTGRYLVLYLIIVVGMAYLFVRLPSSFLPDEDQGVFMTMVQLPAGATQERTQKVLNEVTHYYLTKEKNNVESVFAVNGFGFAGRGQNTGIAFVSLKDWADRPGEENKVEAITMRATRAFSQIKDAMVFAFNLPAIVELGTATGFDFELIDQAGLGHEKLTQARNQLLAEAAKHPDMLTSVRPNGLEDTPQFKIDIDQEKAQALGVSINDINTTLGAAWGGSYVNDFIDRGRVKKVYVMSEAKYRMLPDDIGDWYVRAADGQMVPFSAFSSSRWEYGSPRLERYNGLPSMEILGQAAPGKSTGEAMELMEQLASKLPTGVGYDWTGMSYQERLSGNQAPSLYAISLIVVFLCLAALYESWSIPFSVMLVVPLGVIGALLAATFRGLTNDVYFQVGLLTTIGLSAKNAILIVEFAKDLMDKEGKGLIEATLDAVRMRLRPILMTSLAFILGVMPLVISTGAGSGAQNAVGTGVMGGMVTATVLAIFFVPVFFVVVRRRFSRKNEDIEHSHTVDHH

[3] = target: T1, Multidrug efflux pump subunit AcrB (Escherichia coli (strain K12)); experiment: Inhibition of AcrB in multidrug-resistant Escherichia coli BW25113 assessed as potentiation of levofloxacin-induced antibacterial activity by measuring levofloxacin MIC at 64 ug/ml by checkerboard titration method (reference value: 0.06 ug/ml); conditions: dose 64.0 µg/ml
[4] = target: T1, Multidrug efflux pump subunit AcrB (Escherichia coli (strain K12)); experiment: Inhibition of AcrB in multidrug-resistant Escherichia coli BW25113 assessed as potentiation of chloramphenicol-induced antibacterial activity by measuring chloramphenicol MIC at 32 ug/ml by checkerboard titration method (reference value: 8 ug/ml); conditions: dose 32.0 µg/ml
[5] = target: T1, Multidrug efflux pump subunit AcrB (Escherichia coli (strain K12)); conditions: Escherichia coli BW25113; dose 128.0 µg/ml
[6] = target: T1, Multidrug efflux pump subunit AcrB (Escherichia coli (strain K12)); experiment: Inhibition of AcrB in multidrug-resistant Escherichia coli BW25113 assessed as potentiation of erythromycin-induced antibacterial activity by measuring erythromycin MIC at 32 ug/ml by checkerboard titration method (reference value: 64 ug/ml); conditions: dose 32.0 µg/ml
[7] = target: T1, Multidrug efflux pump subunit AcrB (Escherichia coli (strain K12)); conditions: Escherichia coli BW25113; dose 32.0 µg/ml
[8] = target: T1, Multidrug efflux pump subunit AcrB (Escherichia coli (strain K12)); conditions: Escherichia coli BW25113; dose 256.0 µg/ml
[9] = target: T1, Multidrug efflux pump subunit AcrB (Escherichia coli (strain K12)); experiment: Inhibition of AcrB in multidrug-resistant Escherichia coli BW25113 assessed as potentiation of erythromycin-induced antibacterial activity by measuring erythromycin MIC at 128 ug/ml by checkerboard titration method (reference value: 64 ug/ml); conditions: dose 128.0 µg/ml
[10] = target: T1, Multidrug efflux pump subunit AcrB (Escherichia coli (strain K12)); experiment: Inhibition of AcrB in multidrug-resistant Escherichia coli BW25113 assessed as potentiation of tetraphenylphosphonium-induced antibacterial activity by measuring tetraphenylphosphonium MIC at 64 ug/ml by checkerboard titration method (reference value: 1024 ug/ml); conditions: dose 64.0 µg/ml
[11] = target: T1, Multidrug efflux pump subunit AcrB (Escherichia coli (strain K12)); experiment: Inhibition of AcrB in multidrug-resistant Escherichia coli BW25113 assessed as potentiation of levofloxacin-induced antibacterial activity by measuring levofloxacin MIC at 128 ug/ml by checkerboard titration method (reference value: 0.06 ug/ml); conditions: dose 128.0 µg/ml
[12] = target: T1, Multidrug efflux pump subunit AcrB (Escherichia coli (strain K12)); experiment: Inhibition of AcrB in multidrug-resistant Escherichia coli BW25113 assessed as potentiation of levofloxacin-induced antibacterial activity by measuring levofloxacin MIC at 32 ug/ml by checkerboard titration method (reference value: 0.06 ug/ml); conditions: dose 32.0 µg/ml
[13] = target: T1, Multidrug efflux pump subunit AcrB (Escherichia coli (strain K12)); experiment: Inhibition of AcrB in multidrug-resistant Escherichia coli BW25113 assessed as potentiation of tetraphenylphosphonium-induced antibacterial activity by measuring tetraphenylphosphonium MIC at 32 ug/ml by checkerboard titration method (reference value: 1024 ug/ml); conditions: dose 32.0 µg/ml
[14] = target: T1, Multidrug efflux pump subunit AcrB (Escherichia coli (strain K12)); experiment: Inhibition of AcrB in multidrug-resistant Escherichia coli BW25113 assessed as potentiation of levofloxacin-induced antibacterial activity by measuring levofloxacin MIC at 256 ug/ml by checkerboard titration method (reference value: 0.06 ug/ml); conditions: dose 256.0 µg/ml
[15] = target: T1, Multidrug efflux pump subunit AcrB (Escherichia coli (strain K12)); experiment: Inhibition of AcrB in multidrug-resistant Escherichia coli BW25113 assessed as potentiation of chloramphenicol-induced antibacterial activity by measuring chloramphenicol MIC at 64 ug/ml by checkerboard titration method (reference value: 8 ug/ml); conditions: dose 64.0 µg/ml
[16] = target: T1, Multidrug efflux pump subunit AcrB (Escherichia coli (strain K12)); experiment: Inhibition of AcrB in multidrug-resistant Escherichia coli BW25113 assessed as potentiation of tetraphenylphosphonium-induced antibacterial activity by measuring tetraphenylphosphonium MIC at 256 ug/ml by checkerboard titration method (reference value: 1024 ug/ml); conditions: dose 256.0 µg/ml
[17] = target: T1, Multidrug efflux pump subunit AcrB (Escherichia coli (strain K12)); experiment: Inhibition of AcrB in multidrug-resistant Escherichia coli BW25113 assessed as potentiation of erythromycin-induced antibacterial activity by measuring erythromycin MIC at 16 ug/ml by checkerboard titration method (reference value: 64 ug/ml); conditions: dose 16.0 µg/ml
[18] = target: T1, Multidrug efflux pump subunit AcrB (Escherichia coli (strain K12)); experiment: Inhibition of AcrB in multidrug-resistant Escherichia coli BW25113 assessed as potentiation of chloramphenicol-induced antibacterial activity by measuring chloramphenicol MIC at 128 ug/ml by checkerboard titration method (reference value: 8 ug/ml); conditions: dose 128.0 µg/ml
[19] = target: T1, Multidrug efflux pump subunit AcrB (Escherichia coli (strain K12)); experiment: Inhibition of AcrB in multidrug-resistant Escherichia coli BW25113 assessed as potentiation of erythromycin-induced antibacterial activity by measuring erythromycin MIC at 64 ug/ml by checkerboard titration method (reference value: 64 ug/ml); conditions: dose 64.0 µg/ml
[20] = target: T1, Multidrug efflux pump subunit AcrB (Escherichia coli (strain K12)); experiment: Inhibition of AcrB in multidrug-resistant Escherichia coli BW25113 assessed as potentiation of levofloxacin-induced antibacterial activity by measuring levofloxacin MIC at 16 ug/ml by checkerboard titration method (reference value: 0.06 ug/ml); conditions: dose 16.0 µg/ml
[21] = target: T1, Multidrug efflux pump subunit AcrB (Escherichia coli (strain K12)); experiment: Inhibition of AcrB in multidrug-resistant Escherichia coli BW25113 assessed as potentiation of erythromycin-induced antibacterial activity by measuring erythromycin MIC at 256 ug/ml by checkerboard titration method (reference value: 64 ug/ml); conditions: dose 256.0 µg/ml
[22] = target: T1, Multidrug efflux pump subunit AcrB (Escherichia coli (strain K12)); experiment: Inhibition of AcrB in multidrug-resistant Escherichia coli BW25113 assessed as potentiation of tetraphenylphosphonium-induced antibacterial activity by measuring tetraphenylphosphonium MIC at 128 ug/ml by checkerboard titration method (reference value: 1024 ug/ml); conditions: dose 128.0 µg/ml
[23] = target: T1, Multidrug efflux pump subunit AcrB (Escherichia coli (strain K12)); experiment: Inhibition of AcrB in multidrug-resistant Escherichia coli BW25113 assessed as potentiation of chloramphenicol-induced antibacterial activity by measuring chloramphenicol MIC at 16 ug/ml by checkerboard titration method (reference value: 8 ug/ml); conditions: dose 16.0 µg/ml
[24] = target: T1, Multidrug efflux pump subunit AcrB (Escherichia coli (strain K12)); experiment: Inhibition of AcrB in multidrug-resistant Escherichia coli BW25113 assessed as potentiation of chloramphenicol-induced antibacterial activity by measuring chloramphenicol MIC at 256 ug/ml by checkerboard titration method (reference value: 8 ug/ml); conditions: dose 256.0 µg/ml
[25] = target: T1, Multidrug efflux pump subunit AcrB (Escherichia coli (strain K12)); conditions: Escherichia coli BW25113; dose 16.0 µg/ml
[26] = target: T1, Multidrug efflux pump subunit AcrB (Escherichia coli (strain K12)); conditions: Escherichia coli BW25113; dose 64.0 µg/ml

Structure (SMILES): CC[C@H]1OC(=O)[C@H](C)[C@@H](O[C@H]2C[C@@](C)(OC)[C@@H](O)[C@H](C)O2)[C@H](C)[C@@H](O[C@@H]2O[C@H](C)C[C@H](N(C)C)[C@H]2O)[C@](C)(O)C[C@@H](C)C(=O)[C@H](C)[C@@H](O)[C@]1(C)O [ERYTHROMYCIN]
- MIC [1]: 4 µg/mL (≈ 5.45 µM)

Structure (SMILES): C[C@@H](Cc1ccc(O)c(O)c1)[C@@H](C)Cc1ccc(O)c(O)c1
- MIC [2]: 1020 µg/mL
- MIC [3]: 0.03 µg/mL
- MIC [4]: 8 µg/mL
- MIC [5]: 16 µg/mL (≈ 52.9 µM)
- MIC [6]: 64 µg/mL
- MIC [7]: 16 µg/mL (≈ 52.9 µM)
- MIC [8]: 16 µg/mL (≈ 52.9 µM)
- MIC [9]: 64 µg/mL
- MIC [10]: 1020 µg/mL
- MIC [11]: 0.03 µg/mL
- MIC [12]: 0.06 µg/mL
- MIC [13]: 1020 µg/mL
- MIC [14]: 0.03 µg/mL
- MIC [15]: 8 µg/mL
- MIC [16]: 64 µg/mL
- MIC [17]: 64 µg/mL
- MIC [18]: 4 µg/mL
- MIC [19]: 64 µg/mL
- MIC [20]: 0.06 µg/mL
- MIC [21]: 32 µg/mL
- MIC [22]: 128 µg/mL
- MIC [23]: 8 µg/mL
- MIC [24]: 2 µg/mL
- MIC [25]: 16 µg/mL (≈ 52.9 µM)
- MIC [26]: 16 µg/mL (≈ 52.9 µM)

Structure (SMILES): C[C@H]1COc2c(N3CCN(C)CC3)c(F)cc3c(=O)c(C(=O)O)cn1c23.C[C@H]1COc2c(N3CCN(C)CC3)c(F)cc3c(=O)c(C(=O)O)cn1c23.O [LEVOFLOXACIN]
- MIC [1]: 0.04 µg/mL

Structure (SMILES): O=C(N[C@H](CO)[C@H](O)c1ccc([N+](=O)[O-])cc1)C(Cl)Cl [CHLORAMPHENICOL]
- MIC [1]: 2 µg/mL (≈ 6.19 µM)
